Source: PubChem
OX1R antag-1: antagonists of human orexin 1 receptor; O43613; CHO/OX1R cells, Fluo-8 calcium fluorescence, orexin A; inhibition, % at 5 µM; hit rate 0.43% among 330,000; AID 434989;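 active = inhibition above its plate's threshold, mean inhibition of all tested compounds on the plate plus 3 SD, cut at about 37% in these data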
Target sequence (O43613 whole entry, looked up): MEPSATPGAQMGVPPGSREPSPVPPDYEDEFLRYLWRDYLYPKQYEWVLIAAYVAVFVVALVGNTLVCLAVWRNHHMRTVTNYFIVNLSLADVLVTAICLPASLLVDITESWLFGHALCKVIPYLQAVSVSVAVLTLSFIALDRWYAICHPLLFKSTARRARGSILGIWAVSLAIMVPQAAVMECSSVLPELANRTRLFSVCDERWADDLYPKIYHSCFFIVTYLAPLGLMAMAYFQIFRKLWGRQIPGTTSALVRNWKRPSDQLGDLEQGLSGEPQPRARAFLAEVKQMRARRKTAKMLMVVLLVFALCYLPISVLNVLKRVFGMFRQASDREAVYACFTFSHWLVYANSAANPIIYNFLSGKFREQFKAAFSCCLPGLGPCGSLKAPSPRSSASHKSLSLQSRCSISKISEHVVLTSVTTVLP
GPR7 antagonist: blocks human GPR7 receptor signaling. P48145. GPR7-expressing cells, fluorescence antagonist assay. inhibition, % at 4.4 µM. hit rate 1.1% among 290,000. AID 1861; in the data active = inhibition above about 16%, passing the limit was not always enough;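 note: cells stimulated with the agonist NPW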
Target sequence (P48145 whole entry, looked up): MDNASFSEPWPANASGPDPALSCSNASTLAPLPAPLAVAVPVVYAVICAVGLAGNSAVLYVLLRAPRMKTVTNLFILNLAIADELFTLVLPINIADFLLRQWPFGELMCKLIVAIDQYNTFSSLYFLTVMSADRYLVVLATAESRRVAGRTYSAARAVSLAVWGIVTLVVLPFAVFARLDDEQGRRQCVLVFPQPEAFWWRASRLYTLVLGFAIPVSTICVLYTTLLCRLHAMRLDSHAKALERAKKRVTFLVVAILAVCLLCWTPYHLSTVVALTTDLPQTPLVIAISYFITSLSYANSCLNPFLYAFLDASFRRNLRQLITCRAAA
OX1R antag-2: blocks the human orexin 1 receptor | OX1R-expressing cells, FRET antagonist read-out | hit rate 1.8% among 330,000 | inhibition, % at 6.6 µM | O43613; in the data active = inhibition mostly above about 38%, no sharp cut-off; inactive = mostly below about 40%
CHO parental Ca: counter-screen for OX1R antagonists: effect in parental CHO cells; parental CHO-K1, ATP-induced calcium, Fluo-8 fluorescence; inhibition, % at 5.6 µM; hit rate 0.63% among 330,000;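 active = inhibition above that plate's mean sample inhibition plus 3 SD, cut at about 26% in these data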
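Assay system – parental CHO cells · Reagent – ATP stimulus · Detection – intracellular calcium via Fluo-8 no-wash fluorescent dye · Evaluation – percent inhibition of ATP-evoked calcium rise, normalized to controls · Controls – ATP wells versus no-ATP DMSO wells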
TRPML3 ag: activates the human TRPML3 channel; hit rate 0.29% among 220,000; activation, % at 3 µM; AID 1448; Q8TDD5; HEK293 TRPML3-YFP, Fluo-8 calcium fluorescence; 100% = the carbachol control signal;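 active = activation above its plate's cutoff, the mean activation of the plate's test wells plus 3 SD, cut at about 12% in these data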
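Material: HEK293 cells stably carrying human TRPML3-YFP; compound dosing: single dose, 3 µM final nominal compound, 0.3% DMSO final; incubation: 1-h 37 °C dye load, 5-s basal, 120-s post-compound reads; technique: Fluo-8 intracellular calcium fluorescence, excitation 470-495 nm, emission 515-575 nm; read-out basis: percent activation from peak-to-basal fluorescence ratio, scaled between DMSO and carbachol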
TRPN1 ag: activates the zebrafish TRPN1 channel; HEK293 zebrafish TRPN1-YFP, Fluo-8 calcium fluorescence; 100% = response to 87 µM carbachol; hit rate 0.18% among 220,000; activation, % at 3 µM;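 active = activation above its plate's cutoff, the mean activation of test wells on that plate plus 3 SD, cut at about 19% in these data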
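System: zebrafish TRPN1-YFP in HEK293 cells / Dosing: 3 µM single point / Timing: dye loading 1 h at 37 °C, then 30 min room temperature / Signal: Fluo-8 calcium fluorescence, excitation 470-495 nm, emission 515-575 nm / Read-out basis: percent activation from peak over basal fluorescence ratio, control-normalized / Control set: high carbachol 87 µM, low DMSO alone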
Each line names hits and unclear results; the compound was inactive in the other large screens. The list is not random: actives were taken first. Their share in the collection is about 3.2%.

COc1ccc2nc(NC(=O)c3ccc(F)cc3)sc2c1	none (no result: TRPML3 ag, TRPN1 ag)
COc1cc(CNC(C)(C)CO)cc(Br)c1OCc1ccc(Cl)cc1	GPR7 antagonist 37.1
CCN(CC)CCn1c2ccccc2c2nc3ccccc3nc21	OX1R antag-2 67 (no result: TRPML3 ag, TRPN1 ag)
COc1ccc(C(=O)NCCn2cc(SCC(=O)Nc3cc(C)on3)c3ccccc32)cc1OC	none
Cc1onc(-c2ccccc2)c1C(=O)O/N=C(\N)c1ccc([N+](=O)[O-])o1	none
COc1ccccc1NS(=O)(=O)c1cccc(NC(=O)Nc2ccccc2)c1	OX1R antag-1 44.1
CC(=O)N1CCCc2cc(S(=O)(=O)CCC(=O)Nc3cccc(C)c3C)ccc21	none (no result: TRPML3 ag, TRPN1 ag)
O=C(CN1CCN(CCN2C(=O)c3cccc4cccc(c34)C2=O)CC1)c1ccc(F)cc1	OX1R antag-2 45
O=C(NCc1ccco1)C1CCN(C(=O)c2ccc([N+](=O)[O-])cc2)CC1	OX1R antag-2 53 (no result: TRPML3 ag, TRPN1 ag)
COc1ccc(NC(=S)NC(=O)Cc2ccccc2)c(OC)c1	none (no result: TRPML3 ag, TRPN1 ag)
CN(C)CCCN1C(=O)C2CCc3[nH]c4ccccc4c3C2C1=O (centres undefined)	none
O=C(CN1C(=O)S/C(=C/c2ccccn2)C1=O)N1CCOCC1	OX1R antag-2 55 (no result: TRPML3 ag, TRPN1 ag)
O=C(N/N=C/c1cc([N+](=O)[O-])ccc1Cl)c1ccc2nc[nH]c2c1	OX1R antag-2 62
CCc1ccc(Cn2nnc(C(=O)Nc3cccc(C)c3)c2N)cc1	none
Cc1ccccc1CSc1nnc(-c2cccs2)n1Cc1ccco1	OX1R antag-2 69
CCCC[n+]1ccn(C2=C([O-])c3ccccc3C(=O)/C2=N\S(=O)(=O)c2ccc(Cl)cc2)c1	OX1R antag-2 46.8
N#Cc1c(-c2cccs2)cc(-c2cccnc2)nc1N	OX1R antag-2 46
O=C(Nc1ccccc1)c1ccc(S(=O)(=O)Nc2cccc(O)c2)cc1	none (no result: TRPML3 ag, TRPN1 ag)
O=C(OC(c1ccccc1)c1nccc2ccccc12)c1cc([N+](=O)[O-])cc([N+](=O)[O-])c1 (centres undefined)	OX1R antag-2 62.2
CC(Sc1nnnn1-c1ccccc1)C(=O)NC1CCCC1 (centres undefined)	none (no result: GPR7 antagonist, TRPML3 ag, TRPN1 ag)
O=C(NCCC1CCCCN1S(=O)(=O)c1ccc(Cl)cc1)C(=O)NCc1cccnc1 (centres undefined)	none (no result: GPR7 antagonist, TRPML3 ag, TRPN1 ag)
CCn1c(Cc2cccc3ccccc23)nnc1SCC(=O)Nc1nccs1	OX1R antag-2 71
Cc1ccc(NC(=O)c2nc(S(=O)(=O)Cc3ccccc3C)ncc2Cl)cc1C	CHO parental Ca 40 (no result: TRPML3 ag, TRPN1 ag)
COc1ccc2c(c1)oc1c(SCc3nc4ccccc4[nH]3)nc(C)nc12	OX1R antag-2 48 (no result: GPR7 antagonist, TRPML3 ag, TRPN1 ag)
O=C(Cn1nc(C(=O)O)c2ccccc2c1=O)Nc1cccc(S(=O)(=O)N2CCCCC2)c1	OX1R antag-1 60 (no result: GPR7 antagonist, TRPML3 ag, TRPN1 ag)
CS(=O)(=O)c1ccc2nc(NC(=O)Nc3cccc(Cl)c3)sc2c1	OX1R antag-2 39, CHO parental Ca 33
O=C(O)CC(CC(=O)Nc1ccc(-n2ccc(C(F)(F)F)n2)cc1)c1ccccc1 (centres undefined)	none
CCOC(=O)c1c(C)[nH]c(C)c1C(=O)COC(=O)c1cccs1	none (no result: GPR7 antagonist, TRPML3 ag, TRPN1 ag)
O=C(Nc1ccc(Cl)cn1)c1ccc2[nH]c(=O)c(=O)[nH]c2c1	none (no result: TRPML3 ag, TRPN1 ag)
CCN1CCN(c2ccc(S(=O)(=O)N3CCOCC3)cc2NC(=O)CCC(C)C)CC1	none (no result: GPR7 antagonist, TRPML3 ag, TRPN1 ag)
Cc1cc(C)c(S(=O)(=O)N2CCCCC2)c(C)c1N(C)S(=O)(=O)c1ccccc1	TRPML3 ag 55
CS(=O)(=O)N(CC(O)CON=C1c2ccccc2-c2ccccc21)c1ccc(F)cc1 (centres undefined)	none
Cc1cc(NC(=O)c2ccc(COc3ccccc3Cl)o2)no1	CHO parental Ca 53
Cc1ccc(C)c(S(=O)(=O)NCCOc2nc(NC(C)C)nc(NC(C)C)n2)c1	none
COc1cccc(NC(=O)c2nc(SC)ncc2Cl)c1	none (no result: TRPML3 ag, TRPN1 ag)
CC(C)(C)c1ccc(C(=O)Nc2cccc3ncccc23)cc1	none (no result: TRPML3 ag, TRPN1 ag)
O=C(NC(=S)NNC(=O)c1ccco1)c1ccc(Br)cc1	none (no result: TRPML3 ag, TRPN1 ag)
COc1cc(C(=O)Oc2cccc(Nc3ncnc4ccccc34)c2)cc(OC)c1OC	OX1R antag-1 64, OX1R antag-2 56, CHO parental Ca 43
CCOC(=O)c1ccc(NC(=O)Nc2ccc(OC)c(OC)c2)cc1	none
COCCn1nnnc1C(c1ccc(OC)cc1OC)N1CCN(c2ccccc2F)CC1 (centres undefined)	GPR7 antagonist 21
Cc1cccc(C(=O)OCC(=O)NCCNC(=O)COC(=O)c2cccc(C)c2C)c1C	none (no result: TRPML3 ag, TRPN1 ag)
O=[N+]([O-])c1ccc(O)c2cccnc12	OX1R antag-2 66
COc1cc(O)c(/C=N/NC(=O)c2ccncc2)c(OC)c1[N+](=O)[O-]	none
O=C(Cn1c(=O)oc2cc(S(=O)(=O)N3CCCC3)ccc21)NC1CCCc2ccccc21 (centres undefined)	CHO parental Ca 27.6
Cc1ccc(C)c(NC(=O)c2ccccc2NS(=O)(=O)c2cc([N+](=O)[O-])ccc2C)c1	OX1R antag-2 55, TRPML3 ag 18, TRPN1 ag 27
CC1=CC2=NC(=O)/C(=C\c3cc(C)n(-c4ccccc4F)c3C)C(=N)N2O1	none
Brc1cc(-c2ccccc2)nc(-c2ccccc2)n1	none (no result: GPR7 antagonist, TRPML3 ag, TRPN1 ag)
COc1ccccc1-c1coc2cc(OC(=O)N3CCOCC3)ccc2c1=O	none
O=C(Oc1ccccc1O)c1cccc2ccccc12	none
Cc1ccc(C#CC[N+]2(CC#Cc3ccc(C)cc3)CCCCC2)cc1	GPR7 antagonist 19
Cc1cc(OC(F)F)ccc1NC(=O)Nc1ccc([N+](=O)[O-])cc1	GPR7 antagonist 41, CHO parental Ca 57
COc1ccc(NS(=O)(=O)c2cccc(N/C(=N\S(=O)(=O)c3ccccc3)c3ccc(F)cc3)c2)cc1	GPR7 antagonist 20.6
Nc1c(C(=O)Nc2nccs2)sc2nc(-c3cccs3)cc(C(F)(F)F)c12	OX1R antag-1 47, CHO parental Ca 42
Oc1ccc(C[C@@H]2CNC(=S)N2CCCCC2CCCCC2)cc1	none
N#CC1=C2SCC(O)(c3ccccc3)N2C(=O)CC1c1ccccc1F (centres undefined)	none
CCN(C(=O)COC(=O)CSc1ccc(C(N)=O)cc1[N+](=O)[O-])C1CCCCC1	none (no result: TRPML3 ag, TRPN1 ag)
CCOc1ccccc1C(=O)Nc1cc(C(=O)NCC(C)C)ccc1Cl	OX1R antag-2 48
O=C1c2cccc3c(N4CCCCC4)ccc(c23)C(=O)N1c1ccccc1O	OX1R antag-1 54, CHO parental Ca 52, TRPML3 ag 18, TRPN1 ag 36
CCOC(=O)C(=Cc1ccc(-c2ccsc2C(=O)OC)o1)C(=O)OCC	none
COc1ccc(C)cc1Nc1ccc(C(=O)O)cc1[N+](=O)[O-]	none
COC(=O)c1c(C)oc2ccc(N(C(=O)c3ccncc3)S(=O)(=O)c3ccccc3)cc12	none
COc1ccc2nc(NC(=O)Nc3ccccc3OC)sc2c1	OX1R antag-2 66 (no result: TRPML3 ag, TRPN1 ag)
CCOC(=O)c1ccccc1OC(=O)CS(=O)c1ccccc1[N+](=O)[O-] (centres undefined)	none
